Experimental data of several laboratories.
Each line is one published result; the experiments were not run side by side.
Trypanothione synthetase: Trypanothione synthetase (Trypanosoma cruzi, UniProt Q9GT49)
Tmem97: Sigma intracellular receptor 2 (Tmem97, Rattus norvegicus, UniProt Q5U3Y7)
BDKRB2: B2 bradykinin receptor (BDKRB2, Homo sapiens, UniProt P30411)
EAPA: Endothiapepsin (EAPA, Cryphonectria parasitica, UniProt P11838)
MMP3: Stromelysin-1 (MMP3, Homo sapiens, UniProt P08254)
HTR2C: 5-hydroxytryptamine receptor 2C (HTR2C, Homo sapiens, UniProt P28335)
TACR1: Substance-P receptor (TACR1, Homo sapiens, UniProt P25103)

NCCNC(=O)CN1C(=O)Cc2c([nH]c3ccc(Br)cc23)-c2ccc(Cl)cc21
inhibition (Trypanothione synthetase; enzyme activity; inhibitor; absorbance; 30 µM): 26.3%

COc1ccc(CCC(C)N2CCc3cc(OC)c(OC)cc3C2)cc1 (stereo not drawn)
inhibition (Tmem97; ligand displacement; radioligand; 0.1 µM): 98%

CN(C)C(=O)CN1C(=O)Cc2c([nH]c3ccc(Br)cc23)-c2ccc(Cl)cc21
inhibition (Trypanothione synthetase; enzyme activity; inhibitor; absorbance; 30 µM): 14.9%

CN(Cc1ccc(NC(=O)C2=Cc3cc(-c4ccc(OCCCCCF)cc4)ccc3CCC2)cc1)C1CCOCC1
inhibition (Tmem97; ligand displacement; radioligand; 10 µM): 7%

O=C1N=C(N2CCCCN2)S/C1=C\c1ccc(F)cc1O
inhibition (BDKRB2; ligand displacement; radioligand; 10 µM): < 10%

CC(C)(C)OC(=O)CN1C(=O)Cc2c([nH]c3ccc(Br)cc23)-c2ccc(Cl)cc21
inhibition (Trypanothione synthetase; enzyme activity; inhibitor; absorbance; 30 µM): 10.3%

NNC(CCc1ccccc1)c1nnnn1Cc1ccc2c(c1)OCCO2 (stereo not drawn)
inhibition (EAPA; enzyme activity; inhibitor; 200 µM): 42.5%

O=C(c1ccc(Cl)cc1)N(Cc1ccccc1)C1CCCCC1
inhibition (BDKRB2; cell-free assay; 10 µM): -1.6%

O=C(O)c1ncccc1O
inhibition (MMP3; enzyme activity; inhibitor; 1 mM; pH 6): ~50%

Ic1cccc2cnccc12
inhibition (Poly [ADP-ribose] polymerase tankyrase-2 (TNKS2, Homo sapiens, UniProt Q9H2K2); enzyme activity; inhibitor; 10 µM): 12%

N#Cc1cc(Cn2c(N3CCCC3)nc3ccccc32)ccc1F
inhibition (HTR2C; ligand displacement; radioligand; 10 µM): 14.4%

CCN(Cc1ccccc1C(F)(F)F)C(=O)C1CCN(S(=O)(=O)c2ccc3[nH]ncc3c2)CC1
inhibition (TACR1; ligand displacement; radioligand; 10 µM): 18%

CCOC(=O)CN1C(=O)Cc2c([nH]c3ccc(Br)cc23)-c2ccc(Cl)cc21
inhibition (Trypanothione synthetase; enzyme activity; inhibitor; absorbance; 30 µM): 19.1%

C=CC1=C(C)C2=Cc3c(C=C)c(C)c4[n]3[Sn]([Cl])([Cl])[n]3c(c(C)c(CCC(=O)O)c3=CC3=NC(=C4)C(C)=C3CCC(=O)O)=CC1=N2
inhibition (Trypanothione synthetase; enzyme activity; inhibitor; absorbance; 25 µM): 18.7%

CCCC(NN)c1nnnn1Cc1ccccc1 (stereo not drawn)
inhibition (EAPA; enzyme activity; inhibitor; 200 µM): 3%

Oc1ccc(-c2nnc(CCCOc3ccc(Cl)cc3Cl)o2)c(F)c1
inhibition (1-deoxy-D-xylulose-5-phosphate synthase (dxs, Deinococcus radiodurans, UniProt Q9RUB5); enzyme activity; inhibitor; 120 µM): 49.2%

CC1CNc2c(cccc2S(=O)(=O)N[C@@H](CCCNC(=N)N)C(=O)N2CC[C@@H](C)C[C@@H]2C(=O)O)C1 (stereo partly drawn)
inhibition (Prothrombin (F2, Bos taurus, UniProt P00735); enzyme activity; inhibitor; fluorescence; 0.1 µg/mL): 94%

CCCCCC(NN)c1nnnn1Cc1ccc2c(c1)OCCO2 (stereo not drawn)
inhibition (EAPA; enzyme activity; inhibitor; 200 µM): 48.2%

CCCNc1nc2ccccc2n1Cc1ccc(Cl)cc1
inhibition (HTR2C; ligand displacement; radioligand; 10 µM): 80%

CN1CC(Oc2cnc(C#N)cc2-c2ccn3nc(NC(=O)C4CC4)cc3c2)C1
inhibition (MAPK/MAK/MRK overlapping kinase (MOK, Homo sapiens, UniProt Q9UQ07); enzyme activity; inhibitor; 1 µM): 15%

O=C(O)c1ccccn1
inhibition (MMP3; enzyme activity; inhibitor; 1 mM; pH 6): > 80%

Oc1cccc(Nc2nc(-c3ccc(F)cc3F)cs2)c1
inhibition (TACR1; cell-free assay; 10 µM): 30%

NNC(CCc1ccccc1)c1nnnn1Cc1ccc2c(c1)OCO2 (stereo not drawn)
inhibition (EAPA; enzyme activity; inhibitor; 200 µM): 36.3%

CNC(=O)c1cc(Oc2ccc(NC(=O)Nc3ccc(Cl)c(C(F)(F)F)c3)cc2)ccn1
inhibition (Serine/threonine-protein kinase SIK1 (SIK1, Homo sapiens, UniProt P57059); enzyme activity; inhibitor; 0.3 µM): 4%

COc1cc(NC(C)=O)c(Cl)cc1C(=O)Nc1nccs1
inhibition (TACR1; cell-free assay; 10 µM): -2.9%

O=C(CN1C(=O)Cc2c([nH]c3ccc(Br)cc23)-c2ccc(Cl)cc21)N1CCNCC1
inhibition (Trypanothione synthetase; enzyme activity; inhibitor; absorbance; 30 µM): 17.1%

O=C(c1ccc(F)cc1)N(Cc1ccccc1)C1CCCCC1
inhibition (BDKRB2; cell-free assay; 10 µM): -3%

CC(C)(C)OC(=O)NCCNC(=O)CN1C(=O)Cc2c([nH]c3ccc(Br)cc23)-c2ccc(Cl)cc21
inhibition (Trypanothione synthetase; enzyme activity; inhibitor; absorbance; 30 µM): 38.5%

CC(Cc1ccc(C(C)(C)C)cc1)C(NN)c1nnnn1Cc1ccc2c(c1)OCO2 (stereo not drawn)
inhibition (EAPA; enzyme activity; inhibitor; 200 µM): 95.3%

COc1cc2c3c(c1OC)-c1cc4c(cc1CC3N(C)CC2c1ccccc1)OCO4 (stereo not drawn)
inhibition (HTR2C; ligand displacement; radioligand; 10 µM): < 50%

CS(=O)(=O)O.c1cc2c(cc1C1CCCCC1)c1c3n2CCNC3CCC1 (stereo not drawn)
inhibition (Trypanothione synthetase; enzyme activity; inhibitor; absorbance; 25 µM): 28.9%

NNC(COCc1ccccc1)c1nnnn1CC(=O)NCc1cccs1 (stereo not drawn)
inhibition (EAPA; enzyme activity; inhibitor; 200 µM): 51.9%

O=C(CN1C(=O)Cc2c([nH]c3ccc(Br)cc23)-c2ccc(Cl)cc21)NCCN1CCOCC1
inhibition (Trypanothione synthetase; enzyme activity; inhibitor; absorbance; 30 µM): 11.3%

O=C(Nc1ccc(S(=O)(=O)N2CCC(Cl)CC2)cc1)c1ccc([N+](=O)[O-])o1
inhibition (BDKRB2; ligand displacement; radioligand; 10 µM): 4%

O=C(CN1C(=O)Cc2c([nH]c3ccc(Br)cc23)-c2ccc(Cl)cc21)Nc1ncco1
inhibition (Trypanothione synthetase; enzyme activity; inhibitor; absorbance; 30 µM): 6.9%

CN(C)C1CCN(CC#Cc2nn(C3CCCC3)c3nc(NCc4ccccc4)ncc23)C1 (stereo not drawn)
inhibition (Serine/threonine-protein kinase PLK1 (PLK1, Homo sapiens, UniProt P53350); enzyme activity; inhibitor; FRET; 10 µM): -5%
